The text below walks through data of publication PMC6430907 (Journal of Veterinary Internal Medicine, 2019).

The test system of this assay is dogs with compensated CHF caused by MMVD. Briefly: Urine output. It counts as in vivo, dog. The method in brief:
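Crossover design in 7 male dogs with ACVIM stage C CHF from MMVD, treated in fixed order with a 2-week washout. Baseline UOP was measured at the end of a 1-h control period. […] UOP was log-transformed and analysed by linear mixed modelling (REML, least square differences).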

Consider `NS(=O)(=O)c1cc(C(=O)O)c(NCc2ccco2)cc1Cl` [FRUS, furosemide], for which the “increase in median UOP compared to baseline at maximal effect” value (1 hour after treatment, median of 7 dogs) is listed as 1246%. Moreover, the “change in urine output (UOP) from baseline” value (BNP 5 μg/kg SC, FRUS 2 mg/kg SC, or both, 1, 2, 3 hours, 7 dogs) is recorded as “increased significantly”. Further, the “time after treatment of maximal effect on UOP” value (furosemide 2 mg/kg SC with or without BNP 5 μg/kg SC) stood at 1 h.
